Measured values taken from ChEMBL document CHEMBL4152215, “Anti-leishmanial click modifiable thiosemicarbazones: Design, synthesis, biological evaluation and in silico studies” (Eur J Med Chem, 2018).

Legend:
Leishmania major [1] = experiment: Antileishmanial activity against promastigote form of Leishmania major assessed as parasite growth inhibition after 48 hrs by alamar blue assay; type: functional, organism-based
Leishmania major [2] = experiment: Antileishmanial activity against axenic amastigote form of Leishmania major assessed as parasite growth inhibition after 72 hrs by resazurin dye based assay; type: functional, organism-based
Procedure, shortened: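 Axenic L. major amastigotes, generated in RPMI-1640 with 10% heat-inactivated FCS, penicillin/streptomycin and L-glutamine, seeded at 2 x 10³ cells/ml onto serially diluted compound (0.04-10 final). Held at 31°C, 5% CO₂, humidified, for 72 h. Resazurin added at 68 h and read at 72 h (ex 530/em 590 nm). IC50 from sigmoidal dose-response curves; mean ± SEM, triplicate experiments in duplicate.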

Leishmania major [3] = experiment: Potency index, ratio of miltefosine IC50 to compound IC50 for antileishmanial activity axenic amastigote form of Leishmania major; type: functional
[4] = Cytotoxicity against African green monkey Vero cells assessed as reduction in cell viability after 72 hrs by crystal violet staining based assay; settings: chlorocebus sabaeus
Procedure, shortened: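 Vero cells seeded at 1×10^5 cells/well in MEM with 5% heat-inactivated FBS. Viability by crystal violet staining; CC50 from concentration-response. At least 3 separate experiments, each in duplicate.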

[5] = Selectivity index, ratio of CC50 African green monkey Vero cells to IC50 for promastigote form of Leishmania major; type: toxicity; settings: Vero cells versus Leishmania major promastigotes, read-out: Ratio CC50/IC50
Procedure, shortened: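 Selectivity index calculated as Vero CC50 (72 h crystal violet) divided by promastigote IC50.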

Mus musculus [6] = experiment: Acute toxicity in mouse assessed as effect on body weight at 25 to 125 mg/kg/day, po administered via gavage measured during 3 days post dose; type: organism-based; settings: in vivo, 72 h
Procedure, shortened: (§1)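 Male mice (25-30 g), six per group, fasted overnight and weighed before dosing. Compound suspended in aqueous 1% gum acacia and given by oral gavage in ascending doses of 25, 50, 75, 100 and 125 mg/kg/day (groups I-V). Vehicle group received gum acacia at up to 1 mL/100 g. Mortality recorded at 24 h and followed for seven days. Spleen, lung, liver and kidney examined.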

Mus musculus [7] = experiment: Acute toxicity in mouse assessed as induction of death at 25 to 125 mg/kg/day, po administered via gavage measured during 3 days post dose; type: organism-based; settings: in vivo, 72 h; procedure, shortened: as §1
Mus musculus [8] = experiment: Acute toxicity in mouse up to 125 mg/kg/day, po administered via gavage measured after 24 hrs and followed up to 7 days; type: organism-based; settings: in vivo; procedure, shortened: as §1
Mus musculus [9] = experiment: Acute toxicity in mouse assessed as effect on survival up to 75 mg/kg dosed via parenteral route measured up to 7 days; type: organism-based; settings: in vivo, 168 h
Procedure, shortened: (§2)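 Groups of six mice dosed by intraperitoneal injection at 5, 10, 25, 50 and 75 mg/kg, with propylene glycol as vehicle and control. Spleen, lung, liver and kidney taken from the 75 mg/kg animals and examined for texture.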

Mus musculus [10] = experiment: Acute toxicity in mouse assessed as effect on spleen morphology at 125 mg/kg, po administered via gavage measured after 24 hrs and followed up to 7 days by histopathological analysis; type: organism-based; settings: in vivo; procedure, shortened: as §1
Mus musculus [11] = experiment: Acute toxicity in mouse assessed as effect on spleen morphology at 75 mg/kg, ip measured up to 7 days by histopathological analysis; type: organism-based; settings: in vivo, 168 h; procedure, shortened: as §2
Mus musculus [12] = experiment: Acute toxicity in mouse assessed as effect on lung morphology at 125 mg/kg, po administered via gavage measured after 24 hrs and followed up to 7 days by histopathological analysis; type: organism-based; settings: in vivo; procedure, shortened: as §1
Mus musculus [13] = experiment: Acute toxicity in mouse assessed as effect on lung morphology at 75 mg/kg, ip measured up to 7 days by histopathological analysis; type: organism-based; settings: in vivo, 168 h; procedure, shortened: as §2
Mus musculus [14] = experiment: Acute toxicity in mouse assessed as effect on liver morphology at 125 mg/kg, po administered via gavage measured after 24 hrs and followed up to 7 days by histopathological analysis; type: organism-based; settings: in vivo; procedure, shortened: as §1
Mus musculus [15] = experiment: Acute toxicity in mouse assessed as effect on liver morphology at 75 mg/kg, ip measured up to 7 days by histopathological analysis; type: organism-based; settings: in vivo, 168 h; procedure, shortened: as §2
Mus musculus [16] = experiment: Acute toxicity in mouse assessed as effect on kidney morphology at 125 mg/kg, po administered via gavage measured after 24 hrs and followed up to 7 days by histopathological analysis; type: organism-based; settings: in vivo; procedure, shortened: as §1
Mus musculus [17] = experiment: Acute toxicity in mouse assessed as effect on kidney morphology at 75 mg/kg, ip measured up to 7 days by histopathological analysis; type: organism-based; settings: in vivo, 168 h; procedure, shortened: as §2
Leishmania major [18] = experiment: Antileishmanial activity against Leishmania major assessed as parasite survival at 0.25 uM after 48 hrs relative to control; type: functional
Procedure, shortened: (§3)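 L. major promastigotes in log phase (10⁶ parasites) pre-incubated with folic or folinic acid (20 or 100 µM), washed, resuspended in PBS for 1 h at room temperature, then returned to culture medium in 24-well plates. Compounds added at the fixed concentration, with trimethoprim at 100 µM. Incubated 48 h; living parasites counted per mL against untreated control wells.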

Leishmania major [19] = experiment: Antileishmanial activity against Leishmania major assessed as parasite survival at 0.25 uM after 48 hrs in presence of 20 uM folic acid relative to control; type: functional; procedure, shortened: as §3
Leishmania major [20] = experiment: Antileishmanial activity against Leishmania major assessed as parasite survival at 0.25 uM after 48 hrs in presence of 100 uM folic acid relative to control; type: functional; procedure, shortened: as §3
Leishmania major [21] = experiment: Antileishmanial activity against Leishmania major assessed as parasite survival at 0.25 uM after 48 hrs in presence of 20 uM folinic acid relative to control; type: functional; procedure, shortened: as §3
Leishmania major [22] = experiment: Antileishmanial activity against Leishmania major assessed as parasite survival at 0.25 uM after 48 hrs in presence of 100 uM folinic acid relative to control; type: functional; procedure, shortened: as §3
Leishmania major [23] = experiment: Potency index, ratio of miltefosine IC50 to compound IC50 for antileishmanial activity promastigote form of Leishmania major; type: functional
Leishmania major [24] = experiment: Antileishmanial activity against Leishmania major assessed as parasite survival at 0.16 uM after 48 hrs relative to control; type: functional; procedure, shortened: as §3
Leishmania major [25] = experiment: Antileishmanial activity against Leishmania major assessed as parasite survival at 0.16 uM after 48 hrs in presence of 100 uM folic acid relative to control; type: functional; procedure, shortened: as §3
Leishmania major [26] = experiment: Antileishmanial activity against Leishmania major assessed as parasite survival at 0.16 uM after 48 hrs in presence of 20 uM folic acid relative to control; type: functional; procedure, shortened: as §3
Leishmania major [27] = experiment: Antileishmanial activity against Leishmania major assessed as parasite survival at 0.16 uM after 48 hrs in presence of 20 uM folinic acid relative to control; type: functional; procedure, shortened: as §3
Leishmania major [28] = experiment: Antileishmanial activity against Leishmania major assessed as parasite survival at 0.16 uM after 48 hrs in presence of 100 uM folinic acid relative to control; type: functional; procedure, shortened: as §3

## C#CCOc1ccc(/C=N/NC(N)=S)cc1OC
Leishmania major [1]
  IC50: 0.227 µM
Leishmania major [2]
  IC50: 1.4 µM
Leishmania major [3]
  Ratio IC50: 6
[4]
  CC50 at 72 h: 828 µM
[5]
  selectivity ratio: 3640
Mus musculus [6]
  Activity: Non-Toxic
Mus musculus [7]
  Activity: Non-Toxic
Mus musculus [8]
  Activity: Non-Toxic
Mus musculus [9]
  Activity: Non-Toxic
Mus musculus [10]
  Activity: Non-Toxic
Mus musculus [11]
  Activity: Non-Toxic
Mus musculus [12]
  Activity: Non-Toxic
Mus musculus [13]
  Activity: Non-Toxic
Mus musculus [14]
  Activity: Non-Toxic
Mus musculus [15]
  Activity: Non-Toxic
Mus musculus [16]
  Activity: Non-Toxic
Mus musculus [17]
  Activity: Non-Toxic
Leishmania major [18]
  Activity: 25%
Leishmania major [19]
  Activity: 89%
Leishmania major [20]
  Activity: 97%
Leishmania major [21]
  Activity: 90%
Leishmania major [22]
  Activity: 98%

## COc1cc(/C=N\NC(N)=S)ccc1OCc1cn(CC(=O)c2ccc(Br)cc2)nn1
Leishmania major [1]
  IC50: 3.97 µM
Leishmania major [2]
  IC50: 5.1 µM

## COc1cc(/C=N/NC(N)=S)ccc1OCc1cn(CC(=O)c2ccc(C)cc2)nn1
Leishmania major [1]
  IC50: 4.82 µM
Leishmania major [2]
  IC50: 4.97 µM

## COc1ccc(/C=N\NC(N)=S)cc1OCc1cn(CC(=O)c2ccc(Cl)cc2)nn1
Leishmania major [1]
  IC50: 0.798 µM
Leishmania major [2]
  IC50: 1.69 µM
Leishmania major [3]
  Ratio IC50: 5

## COc1cc(/C=N\NC(N)=S)ccc1OCc1cn(CC(=O)c2ccc(Cl)cc2)nn1
Leishmania major [1]
  IC50: 4.76 µM
Leishmania major [2]
  IC50: 5.4 µM

## COc1ccc(/C=N/NC(N)=S)cc1OCc1cn(-c2ccc(S(N)(=O)=O)cc2)nn1
Leishmania major [1]
  IC50: 4.38 µM
Leishmania major [2]
  IC50: 4.35 µM

## C/C(=N/NC(N)=S)c1ccc(OCc2cn(CC(=O)c3ccc(Br)cc3)nn2)cc1
Leishmania major [1]
  IC50: 0.14 µM
Leishmania major [2]
  IC50: 1 µM
Leishmania major [3]
  Ratio IC50: 8
Leishmania major [23]
  Ratio IC50: 55.6
[4]
  CC50 at 72 h: 509 µM
[5]
  selectivity ratio: 3630
Mus musculus [6]
  Activity: Non-Toxic
Mus musculus [7]
  Activity: Non-Toxic
Mus musculus [8]
  Activity: Non-Toxic
Mus musculus [9]
  Activity: Non-Toxic
Mus musculus [10]
  Activity: Non-Toxic
Mus musculus [11]
  Activity: Non-Toxic
Mus musculus [12]
  Activity: Non-Toxic
Mus musculus [13]
  Activity: Non-Toxic
Mus musculus [14]
  Activity: Non-Toxic
Mus musculus [15]
  Activity: Non-Toxic
Mus musculus [16]
  Activity: Non-Toxic
Mus musculus [17]
  Activity: Non-Toxic
Leishmania major [24]
  Activity: 23%
Leishmania major [25]
  Activity: 99%
Leishmania major [26]
  Activity: 91%
Leishmania major [27]
  Activity: 90%
Leishmania major [28]
  Activity: 99%

## COc1ccc(/C=N/NC(N)=S)cc1OCc1cn(CC(=O)c2ccc(F)cc2)nn1
Leishmania major [1]
  IC50: 2.52 µM
Leishmania major [2]
  IC50: 4.83 µM

## C/C(=N/NC(N)=S)c1ccc(OCc2cn(-c3ccc(C(=O)O)cc3)nn2)cc1
Leishmania major [1]
  IC50: 7.41 µM
Leishmania major [2]
  IC50: 6.04 µM

## COc1cc(/C=N/NC(N)=S)ccc1OCc1cn(CC(=O)c2ccc(F)cc2)nn1
Leishmania major [1]
  IC50: 6.93 µM
Leishmania major [2]
  IC50: 6.46 µM

## COc1ccc(/C=N\NC(N)=S)cc1OCc1cn(CC(=O)c2ccccc2)nn1
Leishmania major [1]
  IC50: 4.4 µM
Leishmania major [2]
  IC50: 4.38 µM

## COc1ccc(/C=N/NC(N)=S)cc1OCc1cn(CC(=O)c2ccc(C)cc2)nn1
Leishmania major [1]
  IC50: 0.99 µM
Leishmania major [2]
  IC50: 2.18 µM
Leishmania major [3]
  Ratio IC50: 4

## COc1cc(/C=N/NC(N)=S)ccc1OCc1cn(-c2ccc(C(=O)O)cc2)nn1
Leishmania major [1]
  IC50: 5.74 µM
Leishmania major [2]
  IC50: 5.6 µM

## COc1ccc(/C=N/NC(N)=S)cc1OCc1cn(-c2ccc(C(=O)O)cc2)nn1
Leishmania major [1]
  IC50: 5 µM
Leishmania major [2]
  IC50: 4.78 µM

## COc1ccc(/C=N\NC(N)=S)cc1OCc1cn(CC(=O)c2ccc(Br)cc2)nn1
Leishmania major [1]
  IC50: 5.69 µM
Leishmania major [2]
  IC50: 4.48 µM

## COc1cc(/C=N\NC(N)=S)ccc1OCc1cn(CC(=O)c2ccccc2)nn1
Leishmania major [1]
  IC50: 4.87 µM
Leishmania major [2]
  IC50: 5.39 µM

## C/C(=N/NC(N)=S)c1ccc(OCc2cn(-c3ccc(S(N)(=O)=O)cc3)nn2)cc1
Leishmania major [1]
  IC50: 6.79 µM
Leishmania major [2]
  IC50: 8.26 µM

## CCCCCCCCCCCCCCCCOP(=O)([O-])OCC[N+](C)(C)C [MILTEFOSINE]
Leishmania major [2]
  IC50: 8.09 µM
